Test results published in ChEMBL document CHEMBL1128731, “Furanfurin and thiophenfurin: two novel tiazofurin analogues. Synthesis, structure, antitumor activity, and interactions with inosine monophosphate dehydrogenase” (J Med Chem, 1995).
pIC50: −log10 of the molar value.

What was measured:
[1] = test system: K562; assay: Compound was tested for its effect on GMP ribonucleotide levels of K562 cell at 100 uM concentration; type: functional, Homo sapiens
Summary of the method: (§1)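 K562 cells (1×10^7) were treated with saline or agent for 2 h at 37 °C, harvested by centrifugation and washed with cold saline. They were extracted with cold 10% trichloroacetic acid, neutralized with 0.5 M tri-n-octylamine in freon, and analyzed by HPLC. Levels are in nmol/g and expressed as % of saline control. Significance was set at p < 0.05.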

[2] = test system: Lewis lung carcinoma cell line; assay: Inhibitory concentration against LLC Lewis lung carcinoma; type: functional, cell-based; conditions: Mus musculus
Summary of the method: (§2)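 Cells in log phase plated with a range of drug concentrations (B16 5×10^3 cells/well; P388, L1210, LLC 10^4 cells/well; HL-60, K562, LoVo 2.5×10^5 cells/well). Growth read by modified MTT after 72 h drug contact at 37 °C. IC50 taken as the concentration reducing optical absorption by 50%, from Chou regression analysis. Maximum concentration tested 200 μM.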

[3] = test system: K562; assay: Compound was tested for its effect on NAD ribonucleotide levels of K562 cell at 10 uM concentration; type: functional, Homo sapiens; summary of the method: as §1
[4] = test system: K562; assay: Compound was tested for its effect on NAD ribonucleotide levels of K562 cell at 50 uM concentration; type: functional, Homo sapiens; summary of the method: as §1
[5] = test system: HL-60; assay: (§3) Inhibitory concentration against human HL-60 cell line(activity expressed as range); type: functional, cell-based
Summary of the method: (§4)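 Antiproliferative assay scoring [125I]-5-iodo-2'-deoxyuridine incorporation into DNA after 72 h drug–cell contact. Run on normal human bone marrow from five donors and in three assays on HL-60. Ratio is antilog(mean log IC50 or IC90) on bone marrow over the same on HL-60. Range limits are antilog(mean log IC50 ± 2SD).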

[6] = test system: K562; assay: Formation of NAD analogue by compound at 100 uM concentration against human myelogenous leukemia K562; type: functional
Summary of the method: (§5)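 K562 cells (1×10^7/10 mL) were labeled with 185 nM [2,8-3H]adenosine for 1 h at 37 °C, then given saline or analogue for 2 h. Cells were pelleted, washed with PBS and extracted in cold 10% trichloroacetic acid. Extracts were neutralized with 0.5 M tri-n-octylamine in freon and run on SAX HPLC with ammonium phosphate buffer. Results are pmol NAD analogue per 10^9 cells.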

[7] = test system: K562; assay: Compound was tested for its effect on GMP ribonucleotide levels of K562 cell at 50 uM concentration; type: functional, Homo sapiens; summary of the method: as §1
[8] = test system: LoVo; assay: Inhibitory concentration against LoVo human colon adenocarcinoma cell lines; type: functional, cell-based; summary of the method: as §2
[9] = test system: HL-60; assay: as §3; type: functional; summary of the method: as §4
[10] = test system: K562; assay: Compound was tested for its effect on CDP ribonucleotide levels of K562 cell at 100 uM concentration; type: functional, Homo sapiens; summary of the method: as §1
[11] = test system: K562; assay: Compound was tested for its effect on ADP ribonucleotide levels of K562 cell at 50 uM concentration; type: functional, Homo sapiens; summary of the method: as §1
[12] = Ratio of IC50 against HL-60; type: functional; summary of the method: as §4
[13] = test system: K562; assay: Compound was tested for its effect on UTP ribonucleotide levels of K562 cell at 10 uM concentration; type: functional, Homo sapiens; summary of the method: as §1
[14] = test system: K562; assay: Compound was tested for its effect on GTP ribonucleotide levels of K562 cell at 50 uM concentration; type: functional, Homo sapiens; summary of the method: as §1
[15] = test system: K562; assay: Compound was tested for its effect on UDP ribonucleotide levels of K562 cell at 10 uM concentration; type: functional, Homo sapiens; summary of the method: as §1
[16] = test system: Mus musculus; assay: Average weight change of mice from onset to termination of drug treatment at 25 mg/kg dose; type: functional
Summary of the method: (§6)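 Female BD2F1 mice (8 weeks, 20–22 g), eight per group, injected ip with 10^5 L1210 cells on day 0. From 24 h later, drug in 0.9% NaCl was given ip once daily for 9 days. Body weight change was averaged from onset to termination of treatment. Early deaths from toxicity were recorded.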

[17] = test system: K562; assay: Compound was tested for its effect on GMP ribonucleotide levels of K562 cell at 10 uM concentration; type: functional, Homo sapiens; summary of the method: as §1
[18] = test system: K562; assay: Compound was tested for its effect on CDP ribonucleotide levels of K562 cell at 10 uM concentration; type: functional, Homo sapiens; summary of the method: as §1
[19] = test system: B16; assay: Inhibitory concentration against B16 melanoma cell lines; type: functional, cell-based; conditions: Mus musculus; summary of the method: as §2
[20] = test system: K562; assay: Compound was tested for its effect on UTP ribonucleotide levels of K562 cell at 100 uM concentration; type: functional, Homo sapiens; summary of the method: as §1
[21] = species: Homo sapiens; assay: Inhibitory concentration range against human bone marrow; type: functional; summary of the method: as §4
[22] = test system: Mus musculus; assay: Compound was tested for ratio of survival time of treated to control mice x100 at 400 mg/kg dose; type: functional
Summary of the method: (§7)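 Female BD2F1 mice (8 weeks old, 20–22 g), eight per group, injected ip with 10^5 L1210 leukemia cells on day 0. Starting 24 h later, drug dissolved in 0.9% NaCl given ip once daily for 9 consecutive days. % T/C = survival time of treated/control mice × 100. Body weight change tracked from start to end of treatment.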

[23] = test system: K562; assay: Compound was tested for its effect on GDP ribonucleotide levels of K562 cell at 10 uM concentration; type: functional, Homo sapiens; summary of the method: as §1
[24] = test system: K562; assay: Compound was tested for its effect on CDP ribonucleotide levels of K562 cell at 50 uM concentration; type: functional, Homo sapiens; summary of the method: as §1
[25] = test system: K562; assay: Compound was tested for its effect on ATP ribonucleotide levels of K562 cell at 100 uM concentration; type: functional, Homo sapiens; summary of the method: as §1
[26] = test system: K562; assay: Compound was tested for its effect on IMPDH activity against K562 cells at 100 uM concentration; type: functional, Homo sapiens
Summary of the method: (§8)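 Log-phase K562 cells (1×10^6/mL) were exposed to saline or agent for 2 h at 37 °C, washed and lysed (Tris-HCl pH 7.4, NaCl, MgCl2, 0.5% NP-40, aprotinin). The cleared supernatant was incubated 30 min at 37 °C with 286 μM [2,8-3H]IMP and 1 mM NAD. Tritium release was counted by scintillation. Activity is nmol XMP/h/mg protein, also given as % of control.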

[27] = test system: K562; assay: Compound was tested for its effect on GTP ribonucleotide levels of K562 cell at 10 uM concentration; type: functional, Homo sapiens; summary of the method: as §1
[28] = test system: K562; assay: Compound was tested for its effect on ATP ribonucleotide levels of K562 cell at 50 uM concentration; type: functional, Homo sapiens; summary of the method: as §1
[29] = test system: Mus musculus; assay: Compound was tested for ratio of survival time of treated to control mice x100 at 100 mg/kg dose; type: functional; summary of the method: as §7
[30] = IC90 ratio against bone marrow samples to HL-60; type: functional; summary of the method: as §4
[31] = test system: K562; assay: Compound was tested for its effect on UMP ribonucleotide levels of K562 cell at 100 uM concentration; type: functional, Homo sapiens; summary of the method: as §1
[32] = test system: K562; assay: Compound was tested for its effect on IMPDH activity against K562 cells at 50 uM concentration; type: functional, Homo sapiens; summary of the method: as §8
[33] = test system: L1210; assay: Inhibitory concentration against L1210 murine lymphocytic leukemia; type: functional, cell-based; conditions: Mus musculus; summary of the method: as §2
[34] = test system: Mus musculus; assay: Compound was tested for ratio of survival time of treated to control mice x100 at 6.2 mg/kg dose; type: functional; summary of the method: as §7
[35] = test system: K562; assay: Compound was tested for its effect on AMP ribonucleotide levels of K562 cell at 50 uM concentration; type: functional, Homo sapiens; summary of the method: as §1
[36] = test system: K562; assay: Formation of NAD analogue by compound at 50 uM concentration against human myelogenous leukemia K562; type: functional; summary of the method: as §5
[37] = test system: Mus musculus; assay: Average weight change of mice from onset to termination of drug treatment at 6.2 mg/kg dose; type: functional; summary of the method: as §6
[38] = test system: K562; assay: Compound was tested for its effect on AMP ribonucleotide levels of K562 cell at 10 uM concentration; type: functional, Homo sapiens; summary of the method: as §1
[39] = test system: K562; assay: Compound was tested for its effect on GDP ribonucleotide levels of K562 cell at 100 uM concentration; type: functional, Homo sapiens; summary of the method: as §1
[40] = test system: P388; assay: Inhibitory concentration against P388 murine lymphocytic leukemia cell lines; type: functional, cell-based; conditions: Mus musculus; summary of the method: as §2

NC(=O)c1csc([C@@H]2O[C@H](CO)[C@@H](O)[C@H]2O)c1
Control [1]: 80% | pIC50 [2]: 4.95 | Control [3]: 81% | Control [4]: 66% | pIC50 [5]: 5.62 | Formation [6]: 886 pmol/10^9 cells | Control [7]: 90% | pIC50 [8]: 3.99 | IC90 [9]: 8.3 µM | Control [10]: 99% | Control [11]: 114% | Ratio [12]: 5.9 | Control [13]: 91% | Control [14]: 58% | Control [15]: 134% | Change [16]: -9.8% | Control [17]: 98% | Control [18]: 84% | pIC50 [19]: 4.59 | Control [20]: 87% | IC90 [21]: >128 µM | T/C [22]: <100% | Control [23]: 97% | Control [24]: 82% | Control [25]: 81% | Activity [26]: 1.07 | Control [27]: 71% | Control [28]: 88% | T/C [29]: <100% | Ratio [30]: >10 | Control [31]: 107% | Activity [32]: 1.85 | pIC50 [33]: 5.12 | T/C [34]: 155% | Control [35]: 140% | Formation [36]: 505 pmol/10^9 cells | Change [37]: 8.5% | Control [38]: 156% | Control [39]: 77% | pIC50 [40]: 5.49
